Results on two compounds are retold here after ChEMBL document CHEMBL1137650, “An OXA-66/OXA-51-like carbapenemase and possibly an efflux pump are associated with resistance to imipenem in Acinetobacter baumannii” (2007).

Values after ≈ are worked out from the molar mass of the structure shown.

In the first assay the test system is Acinetobacter baumannii. Nature of the assay: Antibacterial activity against imipenem-susceptible Acinetobacter baumannii ATCC 19606 by broth dilution method. The conditions noted are these: ATCC 19606 = CIP 70.34 = JCM 6841. It is filed as functional. On the technique in general: In broth dilution the organism is exposed to a series of concentrations in liquid medium.
`O=C(O)c1cn(C2CC2)c2cc(N3CCNCC3)c(F)cc2c1=O` [CIPROFLOXACIN]: the MIC (usually the lowest concentration found to suppress growth) worked out at 0.75 µg/mL (≈ 2.26 µM).

Another assay deals with Acinetobacter baumannii. The assay can be described thus: Antibacterial activity against imipenem-susceptible Acinetobacter baumannii ab3 by broth dilution method.
Conditions: not given
The class given is functional. Summed up:
(§1)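 Clinical isolates were collected at three Taiwan hospitals (1993–2003) and grown in tryptic soy broth at 37°C for 18 h. MIC by broth dilution following CLSI recommendations.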
GENTAMICIN displayed a minimal inhibitory concentration (MIC) of 256 µg/mL.

In turn, `O=C(O)c1cn(C2CC2)c2cc(N3CCNCC3)c(F)cc2c1=O` [CIPROFLOXACIN] gave an MIC of 0.125 µg/mL (≈ 0.377 µM).

The test system of a further assay is Acinetobacter baumannii. Nature of the assay: Antibacterial activity against imipenem-susceptible Acinetobacter baumannii ab4 by broth dilution method. It is filed as functional.
Conditions: not given
The method in brief: as §1
As to GENTAMICIN, it took 256 µg/mL to inhibit growth (MIC).

In turn, `O=C(O)c1cn(C2CC2)c2cc(N3CCNCC3)c(F)cc2c1=O` [CIPROFLOXACIN] returned a minimum inhibitory concentration (MIC) of 0.25 µg/mL (≈ 0.754 µM).

The next assay has as its system Acinetobacter baumannii. Nature of the assay: Antibacterial activity against imipenem-susceptible Acinetobacter baumannii ab8 by broth dilution method.
Conditions: not given
The class given is functional. Summed up: as §1
For the compound GENTAMICIN, the minimal inhibitory concentration (MIC) is above 256 µg/mL.

Regarding `O=C(O)c1cn(C2CC2)c2cc(N3CCNCC3)c(F)cc2c1=O` [CIPROFLOXACIN], the MIC is 0.38 µg/mL (≈ 1.15 µM).

Another assay deals with Acinetobacter baumannii. The assay can be described thus: Antibacterial activity against imipenem-susceptible Acinetobacter baumannii ab12 by broth dilution method.
Conditions: not given
The class given is functional. Summed up: as §1
For GENTAMICIN, the minimum inhibitory concentration (MIC) was above 256 µg/mL.

`O=C(O)c1cn(C2CC2)c2cc(N3CCNCC3)c(F)cc2c1=O` [CIPROFLOXACIN] came in with an MIC of 0.25 µg/mL (≈ 0.754 µM).

A further assay has as its system Acinetobacter baumannii. Nature of the assay: Antibacterial activity against imipenem-susceptible Acinetobacter baumannii ab20 by broth dilution method. It is filed as functional.
Conditions: not given
Summed up: as §1
GENTAMICIN registered an MIC above 256 µg/mL.

`O=C(O)c1cn(C2CC2)c2cc(N3CCNCC3)c(F)cc2c1=O` [CIPROFLOXACIN] showed a minimum inhibitory concentration (MIC) of 3 µg/mL (≈ 9.05 µM).

In a further assay the test system is Acinetobacter baumannii. Nature of the assay: Antibacterial activity against imipenem-susceptible Acinetobacter baumannii ab1308 by broth dilution method. The class given is functional.
Conditions: not given
Summed up: (§2)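 Clinical A. baumannii isolates collected at three Taiwanese hospitals, routinely grown in tryptic soy broth at 37°C for 18 h. MICs (μg ml⁻¹) were determined by broth dilution following CLSI recommendations, or by Etest strips following the manufacturer's instructions.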
Turning to GENTAMICIN, the minimal inhibitory concentration (MIC) is above 256 µg/mL.

The compound `O=C(O)c1cn(C2CC2)c2cc(N3CCNCC3)c(F)cc2c1=O` [CIPROFLOXACIN] gave a minimum inhibitory concentration (MIC) above 32 µg/mL.

The test system of another assay is Acinetobacter baumannii. The assay can be described thus: Antibacterial activity against imipenem-susceptible Acinetobacter baumannii ab1254 by broth dilution method. It is filed as functional.
Conditions: not given
Summed up: as §1
Turning to GENTAMICIN, the minimal inhibitory concentration (MIC) was above 256 µg/mL.

The compound `O=C(O)c1cn(C2CC2)c2cc(N3CCNCC3)c(F)cc2c1=O` [CIPROFLOXACIN] had a minimal inhibitory concentration (MIC) above 32 µg/mL.

Another assay relates to Acinetobacter baumannii. The assay can be described thus: Antibacterial activity against imipenem-susceptible Acinetobacter baumannii ab1316 by broth dilution method.
Conditions: not given
The class given is functional. The method in brief: as §2
Compound GENTAMICIN had an MIC above 256 µg/mL.

The compound `O=C(O)c1cn(C2CC2)c2cc(N3CCNCC3)c(F)cc2c1=O` [CIPROFLOXACIN] yielded a minimal inhibitory concentration (MIC) above 32 µg/mL.

Another assay concerns Acinetobacter baumannii. Nature of the assay: Antibacterial activity against imipenem-intermediate Acinetobacter baumannii ab1297 by broth dilution method.
Conditions: not given
It is filed as functional. Summed up:
as §2
Take GENTAMICIN: the minimal inhibitory concentration (MIC) was above 256 µg/mL.

`O=C(O)c1cn(C2CC2)c2cc(N3CCNCC3)c(F)cc2c1=O` [CIPROFLOXACIN] registered an MIC above 32 µg/mL.

The subject of another assay is Acinetobacter baumannii. Nature of the assay: Antibacterial activity against imipenem-resistant Acinetobacter baumannii ab1265 by broth dilution method. The class given is functional.
Conditions: not given
The method in brief: as §1
Compound GENTAMICIN displayed an MIC above 256 µg/mL.

For `O=C(O)c1cn(C2CC2)c2cc(N3CCNCC3)c(F)cc2c1=O` [CIPROFLOXACIN], the MIC was above 32 µg/mL.

The test system of the next assay is Acinetobacter baumannii. The assay can be described thus: Antibacterial activity against imipenem-resistant Acinetobacter baumannii ab1266 by broth dilution method.
Conditions: not given
It is filed as functional. Summed up:
as §1
As for GENTAMICIN, the minimum inhibitory concentration (MIC) was above 256 µg/mL.

`O=C(O)c1cn(C2CC2)c2cc(N3CCNCC3)c(F)cc2c1=O` [CIPROFLOXACIN]: the MIC is above 32 µg/mL.

In the next assay the test system is Acinetobacter baumannii. Nature of the assay: Antibacterial activity against imipenem-resistant Acinetobacter baumannii abh9 by broth dilution method. It is filed as functional.
Conditions: not given
Summed up:
as §1
Consider GENTAMICIN, for which the minimum inhibitory concentration (MIC) was above 256 µg/mL.

In turn, `O=C(O)c1cn(C2CC2)c2cc(N3CCNCC3)c(F)cc2c1=O` [CIPROFLOXACIN] yielded an MIC above 32 µg/mL.

The next assay deals with Acinetobacter baumannii. The assay can be described thus: Antibacterial activity against imipenem-resistant Acinetobacter baumannii abh11 by broth dilution method. It is filed as functional.
Conditions: not given
Summed up: as §1
Take GENTAMICIN: the MIC is above 256 µg/mL.

In turn, `O=C(O)c1cn(C2CC2)c2cc(N3CCNCC3)c(F)cc2c1=O` [CIPROFLOXACIN] gave an MIC above 32 µg/mL.

A further assay concerns Acinetobacter baumannii. The assay can be described thus: Antibacterial activity against imipenem-resistant Acinetobacter baumannii abh13 by broth dilution method. It is filed as functional.
Conditions: not given
Summed up:
as §1
GENTAMICIN yielded a minimum inhibitory concentration (MIC) above 256 µg/mL.

In turn, `O=C(O)c1cn(C2CC2)c2cc(N3CCNCC3)c(F)cc2c1=O` [CIPROFLOXACIN] gave a minimum inhibitory concentration (MIC) above 32 µg/mL.

For the next assay, the system named is Acinetobacter baumannii. The assay can be described thus: Antibacterial activity against imipenem-resistant Acinetobacter baumannii abh14 by broth dilution method.
Conditions: not given
It is filed as functional. The method in brief: as §1
GENTAMICIN displayed a minimal inhibitory concentration (MIC) above 256 µg/mL.

`O=C(O)c1cn(C2CC2)c2cc(N3CCNCC3)c(F)cc2c1=O` [CIPROFLOXACIN] showed an MIC above 32 µg/mL.

The test system of a further assay is Acinetobacter baumannii. Nature of the assay: Antibacterial activity against imipenem-resistant Acinetobacter baumannii abh17 by broth dilution method. The class given is functional.
Conditions: not given
Summed up:
as §1
In the case of GENTAMICIN, the MIC was above 256 µg/mL.

For the compound `O=C(O)c1cn(C2CC2)c2cc(N3CCNCC3)c(F)cc2c1=O` [CIPROFLOXACIN], the MIC is above 32 µg/mL.

The test system of another assay is Acinetobacter baumannii. Nature of the assay: Antibacterial activity against imipenem-resistant Acinetobacter baumannii abh18 by broth dilution method. The class given is functional.
Conditions: not given
Summed up:
as §1
In the case of GENTAMICIN, the MIC was above 256 µg/mL.

Compound `O=C(O)c1cn(C2CC2)c2cc(N3CCNCC3)c(F)cc2c1=O` [CIPROFLOXACIN] yielded an MIC above 32 µg/mL.

The test system of a further assay is Acinetobacter baumannii. The assay can be described thus: Antibacterial activity against imipenem-resistant Acinetobacter baumannii abh20 by broth dilution method. It is filed as functional.
Conditions: not given
Summed up:
as §1
For GENTAMICIN, the MIC was above 256 µg/mL.

In the case of `O=C(O)c1cn(C2CC2)c2cc(N3CCNCC3)c(F)cc2c1=O` [CIPROFLOXACIN], the MIC is above 32 µg/mL.

A further assay relates to Acinetobacter baumannii. The assay can be described thus: Antibacterial activity against imipenem-resistant Acinetobacter baumannii abh26 by broth dilution method. The class given is functional.
Conditions: not given
The method in brief:
as §1
With GENTAMICIN, the MIC is above 256 µg/mL.

Compound `O=C(O)c1cn(C2CC2)c2cc(N3CCNCC3)c(F)cc2c1=O` [CIPROFLOXACIN] gave an MIC above 32 µg/mL.

A further assay concerns Acinetobacter baumannii. Nature of the assay: Antibacterial activity against imipenem-resistant Acinetobacter baumannii abh29 by broth dilution method. It is filed as functional.
Conditions: not given
Summed up: as §1
In turn, GENTAMICIN gave an MIC above 256 µg/mL.

For the compound `O=C(O)c1cn(C2CC2)c2cc(N3CCNCC3)c(F)cc2c1=O` [CIPROFLOXACIN], the MIC is above 32 µg/mL.

The test system of another assay is Acinetobacter baumannii. Nature of the assay: Antibacterial activity against imipenem-resistant Acinetobacter baumannii abh36 by broth dilution method. The class given is functional.
Conditions: not given
The method in brief: as §1
Consider GENTAMICIN, for which the MIC is above 256 µg/mL.

Take `O=C(O)c1cn(C2CC2)c2cc(N3CCNCC3)c(F)cc2c1=O` [CIPROFLOXACIN]: the minimal inhibitory concentration (MIC) is above 32 µg/mL.

The test system of another assay is Acinetobacter baumannii. Nature of the assay: Antibacterial activity against imipenem-resistant Acinetobacter baumannii abh37 by broth dilution method. It is filed as functional.
Conditions: not given
The method in brief: as §1
GENTAMICIN registered an MIC above 256 µg/mL.

For the compound `O=C(O)c1cn(C2CC2)c2cc(N3CCNCC3)c(F)cc2c1=O` [CIPROFLOXACIN], the minimal inhibitory concentration (MIC) is above 32 µg/mL.

The test system of a further assay is Acinetobacter baumannii. The assay can be described thus: Antibacterial activity against imipenem-resistant Acinetobacter baumannii abh39 by broth dilution method. It is filed as functional.
Conditions: not given
Summed up:
as §1
The compound GENTAMICIN gave a minimum inhibitory concentration (MIC) above 256 µg/mL.

Compound `O=C(O)c1cn(C2CC2)c2cc(N3CCNCC3)c(F)cc2c1=O` [CIPROFLOXACIN] showed an MIC above 32 µg/mL.
